Among the data in ChEMBL document CHEMBL1134248, “1,4-Benzodiazepine peripheral cholecystokinin (CCK-A) receptor agonists” (2001) are inhibition, ED50 and Max values, retold here.

For experiment [1], the species on record is Cavia porcellus. Briefly: In vitro functional efficacy determined by maximal contraction of isolated guinea pig gallbladder at 1 uM concentration of compound relative to CCK-8 at 1 uM. Put shortly:
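Isolated guinea pig gallbladder exposed to test ligand for 30 min at 37 °C. Maximal contraction at a single compound concentration is expressed relative to the CCK-8 contraction, set at 100%. Selective CCK-A antagonist MK-329 was used to check reversal of agonist responses.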

For experiment [2], the system named is Rattus norvegicus. In words: In vivo anoretic efficacy in the rat conditioned feeder assay measured as dose that produced half maximal response. The experiment is classed as functional. Put shortly:
(§1)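 Fasted rats in a conditioned-feeder model, dosed intraperitoneally; food intake measured at 30 min versus control animals. %Max is the percentage reduction in intake at 10 µmol/kg (CCK-8 at 0.5 µmol/kg). ED50 is the dose producing 50% of the maximal response seen at 10 µmol/kg.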

The species entered for experiment [3] is Cavia porcellus. Briefly: Concentration at which 50% of the maximal contraction was observed for % CCK. The experiment is classed as functional. Summed up:
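Isolated guinea pig gallbladder strips incubated with test ligand 30 min at 37 °C; contraction read as efficacy relative to CCK-8 (1 µM) = 100%. Single-concentration efficacy taken at 30 µM. Full dose–response curves run for ligands giving >40% of the CCK-8 response; ED50 is the concentration giving 50% of maximal contraction. Agonism checked for reversal by CCK-A antagonist MK-329.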

The subject of experiment [4] is Rattus norvegicus. In words: Percentage maximal response in rats at 10 umol/kg administered intraperitoneally. The experiment is classed as functional. Put shortly:
as §1

In general, inhibition refers to the drop in the measured response relative to a control, in per cent. The compound `COc1ccc(N(C(=O)CN2C(=O)C(Cc3n[nH]c4ccccc34)N=C(c3ccccc3)c3ccccc32)C(C)C)cc1` (configuration not stated) yielded an inhibition at 1 µM in the experiment filed under Cavia porcellus [1] of 27%.

Consider `COc1ccc(N(C(=O)CN2C(=O)C(NC(=O)Nc3cccc(C(=O)O)c3)[N+]([O-])=C(C3CCCCC3)c3ccccc32)C(C)C)cc1` (configuration not stated), for which the ED50 in the experiment with Rattus norvegicus [2] was determined as 80 nmol/kg; in the experiment filed under Cavia porcellus [3] it was 3 nM. In the experiment with Rattus norvegicus [4], the Max came to 69%.

For `COc1ccc(N(C(=O)CN2C(=O)C(NC(=O)Nc3ccccc3)[N+]([O-])=C(C)c3ccccc32)C(C)C)cc1` (configuration not stated), in the experiment filed under Cavia porcellus [3], the ED50 worked out at 202 nM.

On to `COc1ccc(N(C(=O)CN2C(=O)C(NC(=O)Nc3ccccc3)[N+]([O-])=C(C3CCCCC3)c3ccccc32)C(C)C)cc1` (configuration not stated), for which the ED50 in the experiment with Rattus norvegicus [2] was found to be 25 nmol/kg; in the experiment listed under Cavia porcellus [3], 342 nM. For the same compound, the Max in the experiment with Rattus norvegicus [4] came out at 75%.

Take `COc1ccc(N(C(=O)CN2C(=O)C(CC(=O)Nc3ccccc3)N=C(c3ccccc3)c3ccccc32)C(C)C)cc1` (configuration not stated): the ED50 in the experiment filed under Cavia porcellus [3] is 1100 nM.

`COc1ccc(N(C(=O)CN2C(=O)C(NC(=O)Nc3ccccc3)N=C(C)c3ccccc32)C(C)C)cc1` (configuration not stated) displayed an ED50 in the experiment filed under Cavia porcellus [3] of 296 nM.

In the experiment filed under Cavia porcellus [3], `CC(C)N(C(=O)CN1C(=O)C(Cc2c[nH]c3ccccc23)N=C(c2ccccc2)c2ccccc21)c1ccccc1` (configuration not stated) registered an ED50 of 41 nM.

In turn, `COc1ccc(N(C(=O)CN2C(=O)C(NC(=O)c3cc4ccccc4[nH]3)[N+]([O-])=C(C3CCCCC3)c3ccccc32)C(C)C)cc1` (configuration not stated) came in with an ED50 in the experiment listed under Cavia porcellus [3] of 131 nM.

In turn, `COc1ccc(N(C(=O)CN2C(=O)C(NC(=O)Nc3ccccc3)N=C(C3CCCCC3)c3ccccc32)C(C)C)cc1` (configuration not stated) had an ED50 in the experiment listed under Cavia porcellus [3] of 233 nM.

For `COc1ccc(N(C(=O)CN2C(=O)C(Cc3n[nH]c4ccccc34)[N+]([O-])=C(c3ccccc3)c3ccccc32)C(C)C)cc1` (configuration not stated), the values for the ED50 in the experiment on Rattus norvegicus [2] and in the experiment listed under Cavia porcellus [3] were 150 nmol/kg and 13 nM, respectively. In the experiment with Rattus norvegicus [4], the Max stood at 79%.

In the experiment filed under Cavia porcellus [1], `COc1ccc(N(C(=O)CN2C(=O)C(NC(=O)Nc3cccc(C(=O)O)c3)N=C(c3ccccc3)c3ccccc32)C(C)C)cc1` (configuration not stated) showed an inhibition at 1 µM of 27%.
